A selection: hits, their analogues and other compounds. The true share with any hit is near 1.3%.
CSN deneddyl inh – inhibitors of human CSN-mediated cullin deneddylation; inhibition, % at 12.5 µM; AID 651999; 360,000 compounds, 0.38% hits; Purified CSN, SCF-Nedd8-OG deneddylation, fluorescence polarization; Q92905;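 active = pattern-corrected inhibition above about 35%, with an unprinted fluorescence ratio check between 0.5 and 1.5, limit read from the data, passing the limit was not always enough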
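Detection – fluorescence polarization · System – HEK293T-derived human Csn5 enzyme · Controls – substrate-only high control, full reaction low control · Timing – 90 min, room temperature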
XiGFP reactiv – reactivates the inactive X chromosome in mouse fibroblasts. XiGFP mouse fibroblasts, % GFP-positive cells imaging, 3 d; cells co-treated with 5-aza-dC sensitizer; scaled so ellipticine positive control = 100%. activation, % at 7.58 µM. 360,000 compounds, 0.055% hits;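 active = mean normalized replicate activation at least 10% and every replicate at or above 10%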
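assay system = SV40-immortalized XiGFP fibroblast cells, line 68-5-11 | buffer or medium = DMEM plus 5-aza-dC sensitizer | doses = single-point pinned compound dosing | times = 3-day compound exposure, then 15 min fixation at room temperature | benchmarks = positive control ellipticine, 6 µM final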
TPT1 inh – inhibitors of Candida albicans tRNA 2'-phosphotransferase TPT1; recombinant caTPT1, FP RNA substrate dephosphorylation; inhibition, % at 5 µM; 300,000 compounds, 0.81% hits; AID 1962;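 active = inhibition above the mean of all tested compounds plus 3 SD, set per screening campaign, cut at about 24% in these data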
Rpn11 inh – Rpn11 (human) deubiquitinase inhibition; O00487; human 26S proteasome, Ub4-pepOG fluorescence polarization; 20S core pre-blocked with epoxomicin; inhibition, % at 20 µM; 360,000 compounds, 0.59% hits; AID 588493;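 active = inhibition at 20 µM, scaled to each plate's controls, above about 33%, limit read from the data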
Target sequence (O00487 whole entry, looked up): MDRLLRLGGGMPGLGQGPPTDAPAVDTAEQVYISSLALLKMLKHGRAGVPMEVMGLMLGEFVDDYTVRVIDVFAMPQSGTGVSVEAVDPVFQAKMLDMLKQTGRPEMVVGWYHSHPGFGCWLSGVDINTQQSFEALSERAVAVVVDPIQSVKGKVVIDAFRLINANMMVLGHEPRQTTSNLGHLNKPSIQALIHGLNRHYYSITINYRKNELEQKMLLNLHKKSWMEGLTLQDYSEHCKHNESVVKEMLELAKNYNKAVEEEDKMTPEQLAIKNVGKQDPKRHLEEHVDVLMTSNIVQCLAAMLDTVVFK
aDG glyco up – alpha-DG glycosylation activation | Pro5-aDG cells, alpha-DG glycosylation AlphaScreen (IIH6); 0% Pro5, 100% B10-LARGE cell signal | activation, % at 10 µM | 360,000 compounds, 0.22% hits | AID 624168;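 active = activation of at least 8% versus controls, or a plate z-score of at least 8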;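 also: Pro5 are CHO cells carrying HIG-tagged alpha-DG that lacks glycosylation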
HNF4A DNA FP – change in binding of human HNF4 alpha to DNA; P41235; HNF4a-FITC DNA binding, fluorescence polarization, 1 h; activity change, % at 10 µM; 360,000 compounds, 0.3% hits; in the data active = activity change above about 30%, passing the limit was not always enough
Rpn11 confirm – confirmation of human proteasome Rpn11 inhibitors | 1,900 compounds, 29% hits | AID 602318 | inhibition, % at 20 µM | purified human 26S proteasome, Ub4-pepOG fluorescence polarization; proteasome pretreated with epoxomicin | shares compounds with Rpn11 inh
MMP-2 inh – blocks human MMP-2, flagging nonselective RPN11 hits. shares compounds with Rpn11 inh. recombinant MMP-2, FRET peptide cleavage fluorescence. inhibition, % at 20 µM. 1,900 compounds, 4% hits. AID 602330;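 also: human MMP-2 activated beforehand with APMA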
Thrombin inh – blocks bovine thrombin, flagging nonselective RPN11 hits; AID 602333; shares compounds with Rpn11 inh; bovine thrombin cleavage of Ub4-pepOG, fluorescence polarization; 1,900 compounds, 13% hits; inhibition, % at 20 µM;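 active = mean inhibition at least 40% at 20 µM, or signal 3 deviations below plate average, so some actives read negative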
Each line names hits and unclear results; the compound was inactive in the other large screens (follow-up assays come after a bar, where shown). Rule as the data show it, unless noted: active = inhibition above about 40%; inactive = the rest.

COc1ccc2cc(-c3csc(-c4cccnc4)n3)ccc2c1	Rpn11 inh 65 (no result: XiGFP reactiv) | Rpn11 confirm inactive | MMP-2 inh inactive | Thrombin inh inactive
O=C(O)CCCCCN1C(=O)/C(=C\c2cn(-c3ccccc3)nc2-c2cccs2)SC1=S	none
CC(=O)c1cccc(NC(=O)C2CC(=O)N(c3cccc(C)c3C)C2)c1 (stereo unspecified)	Rpn11 inh 93 (no result: XiGFP reactiv) | Rpn11 confirm inactive | MMP-2 inh inactive | Thrombin inh inactive
O=[N+]([O-])c1ccc(O)c(/C=N/NC2=NS(=O)(=O)c3ccccc32)c1	Rpn11 inh 49 | Rpn11 confirm 90 | MMP-2 inh inactive | Thrombin inh inactive
COc1ccc(-n2c(N)c(C(=O)NCC3CCCO3)c3nc4ccccc4nc32)c(OC)c1 (stereo unspecified)	none (no result: XiGFP reactiv)
CCOC(=O)C1=C(c2ccccc2)NC(=S)NC1C (stereo unspecified)	Rpn11 inh 112 (no result: XiGFP reactiv) | Rpn11 confirm inactive | MMP-2 inh inactive | Thrombin inh inactive
CO[C@@H]1CN(C)C(=O)c2cc(NC(C)=O)ccc2OC[C@H](C)N(C(=O)c2cnccn2)C[C@H]1C	none (no result: CSN deneddyl inh, TPT1 inh, Rpn11 inh, aDG glyco up, HNF4A DNA FP)
Cc1ccc(NC(=O)CS(=O)CC(=O)Nc2cnc3ccccc3c2)cc1Cl (stereo unspecified)	Rpn11 inh 49 | Rpn11 confirm inactive | MMP-2 inh inactive | Thrombin inh inactive
CNC[C@@H]1Oc2ncc(C#Cc3cccc(F)c3)cc2C(=O)N([C@H](C)CO)C[C@@H]1C	none (no result: CSN deneddyl inh, TPT1 inh, Rpn11 inh, aDG glyco up, HNF4A DNA FP)
COc1cccc(/C=N/NC(=O)c2cccc3ccccc23)c1OC	Rpn11 inh 32 | Rpn11 confirm inactive | MMP-2 inh inactive | Thrombin inh inactive
O=C(C[C@H]1CC[C@H]2[C@@H](COC[C@H](O)CN2Cc2cccc(C(F)(F)F)c2)O1)NCCc1ccccc1	none (no result: CSN deneddyl inh, TPT1 inh, Rpn11 inh, aDG glyco up, HNF4A DNA FP)
CCCNC(=O)Nc1ccc2c(c1)C(=O)N(C)C[C@H](OC)[C@@H](C)CN(Cc1ccccc1)[C@@H](C)CO2	none (no result: CSN deneddyl inh, TPT1 inh, Rpn11 inh, aDG glyco up, HNF4A DNA FP)
CCNC(=S)/N=C(\N)Nc1nc(C)c2cc(C)ccc2n1	Rpn11 inh 44 | Rpn11 confirm inactive | MMP-2 inh inactive | Thrombin inh inactive
C[C@H]1CN([C@@H](C)CO)C(=O)c2cc(-c3ccccc3)cnc2O[C@@H]1CN(C)C	none (no result: CSN deneddyl inh, TPT1 inh, Rpn11 inh, aDG glyco up, HNF4A DNA FP)
O=C(C[C@H]1CC[C@@H]2[C@H](COC[C@@H](O)CN2S(=O)(=O)c2ccc(F)cc2)O1)N[C@H]1CCN(Cc2ccccc2)C1	none (no result: CSN deneddyl inh, TPT1 inh, Rpn11 inh, aDG glyco up, HNF4A DNA FP)
COc1cccc(OC)c1C(=O)NC(=S)Nc1ccc2c(c1)Cc1ccccc1-2	Rpn11 inh active (no result: XiGFP reactiv) | Rpn11 confirm inactive | MMP-2 inh inactive | Thrombin inh inactive
CCC(=O)N1CC2(C1)[C@H](c1ccc(-c3ccc(F)cc3)cc1)[C@@H](CO)N2C(=O)CC	none (no result: CSN deneddyl inh, TPT1 inh, Rpn11 inh, aDG glyco up, HNF4A DNA FP)
COc1cc(/C=C2\SC(c3ccccc3)=NC2=O)cc(Cl)c1O	none (no result: TPT1 inh)
CCN1CCN(Cc2ccc(NC(=O)c3ccc(C)c(NC(=O)c4csc(-c5ccncc5)n4)c3)cc2C(F)(F)F)CC1	Rpn11 inh 55 | Rpn11 confirm inactive | MMP-2 inh inactive | Thrombin inh inactive
Cc1nn(-c2ccccc2)c(N2CCCC2)c1/C=C1\N=C(c2ccc(F)cc2)OC1=O	Rpn11 inh 81 | Rpn11 confirm inactive | MMP-2 inh inactive | Thrombin inh inactive
Cc1c(Cc2ccccc2)sc(N)c1C(N)=O	none (no result: CSN deneddyl inh, XiGFP reactiv, Rpn11 inh, aDG glyco up, HNF4A DNA FP)
COc1cc(SC#N)ccc1N=Cc1c(C)[nH]n(-c2ccc(Cl)cc2)c1=O	Rpn11 inh 141 (no result: XiGFP reactiv) | Rpn11 confirm inactive | MMP-2 inh inactive | Thrombin inh inactive
CC(C)CC#Cc1ccc2c(c1)O[C@H](CN(C)C(=O)CC1CC1)[C@@H](C)CN([C@H](C)CO)S2(=O)=O	none (no result: CSN deneddyl inh, TPT1 inh, Rpn11 inh, aDG glyco up, HNF4A DNA FP)
